# Experimental data: publication PMC3184254 (Nature Chemical Biology, 2011)
# Read-outs that look alike come from different tables or passages of the source.
# Key:
# SUV39H2 = SUV39H2 (Homo sapiens, UniProt Q9H5I1); assay: SAHH-coupled assay, SUV39H2; type: biochemical
# Procedure, shortened: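 A fluorescence-based coupled assay used S-adenosyl-L-homocysteine hydrolase to follow conversion of cofactor SAM to SAH by the methyltransferase. IC50 values are the average of at least two separate experiments.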
# EZH2 = EZH2 (Homo sapiens, UniProt Q15910); assay: BPS Bioscience assay, EZH2; type: biochemical
# Sequence of EZH2 (Q15910 whole entry, species assumed): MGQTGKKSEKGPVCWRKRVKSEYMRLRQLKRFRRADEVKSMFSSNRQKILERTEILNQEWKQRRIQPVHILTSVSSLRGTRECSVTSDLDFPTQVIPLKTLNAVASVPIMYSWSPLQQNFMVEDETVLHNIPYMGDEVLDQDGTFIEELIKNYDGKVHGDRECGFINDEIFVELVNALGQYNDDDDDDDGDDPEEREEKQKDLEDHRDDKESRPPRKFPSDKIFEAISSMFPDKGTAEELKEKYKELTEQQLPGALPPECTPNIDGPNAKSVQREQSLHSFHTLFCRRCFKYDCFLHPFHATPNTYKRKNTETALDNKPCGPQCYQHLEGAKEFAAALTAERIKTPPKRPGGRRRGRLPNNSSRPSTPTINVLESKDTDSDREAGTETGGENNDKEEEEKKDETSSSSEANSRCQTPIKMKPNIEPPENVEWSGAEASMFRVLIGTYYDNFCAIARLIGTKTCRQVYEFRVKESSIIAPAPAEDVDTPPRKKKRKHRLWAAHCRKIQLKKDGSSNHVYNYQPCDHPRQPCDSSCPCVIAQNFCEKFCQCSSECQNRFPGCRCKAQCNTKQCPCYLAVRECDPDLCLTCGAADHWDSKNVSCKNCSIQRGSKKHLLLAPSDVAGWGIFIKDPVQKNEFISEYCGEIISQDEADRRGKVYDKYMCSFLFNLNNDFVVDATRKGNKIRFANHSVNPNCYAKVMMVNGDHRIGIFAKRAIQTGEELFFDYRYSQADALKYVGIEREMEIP
# Sequence of EZH2 (O75530 whole entry partner, species assumed): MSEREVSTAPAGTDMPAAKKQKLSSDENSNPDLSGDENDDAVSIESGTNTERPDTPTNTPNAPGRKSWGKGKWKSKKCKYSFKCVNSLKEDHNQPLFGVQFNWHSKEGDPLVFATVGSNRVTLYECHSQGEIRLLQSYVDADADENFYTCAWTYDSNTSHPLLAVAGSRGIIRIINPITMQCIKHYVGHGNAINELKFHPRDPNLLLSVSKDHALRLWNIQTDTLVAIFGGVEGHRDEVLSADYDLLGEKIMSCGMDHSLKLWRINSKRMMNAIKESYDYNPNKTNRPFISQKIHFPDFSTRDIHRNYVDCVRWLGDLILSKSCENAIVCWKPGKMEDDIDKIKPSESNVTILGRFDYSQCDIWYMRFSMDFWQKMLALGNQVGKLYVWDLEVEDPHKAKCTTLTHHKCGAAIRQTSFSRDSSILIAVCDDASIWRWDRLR
# Sequence of EZH2 (Q15022 whole entry partner, species assumed): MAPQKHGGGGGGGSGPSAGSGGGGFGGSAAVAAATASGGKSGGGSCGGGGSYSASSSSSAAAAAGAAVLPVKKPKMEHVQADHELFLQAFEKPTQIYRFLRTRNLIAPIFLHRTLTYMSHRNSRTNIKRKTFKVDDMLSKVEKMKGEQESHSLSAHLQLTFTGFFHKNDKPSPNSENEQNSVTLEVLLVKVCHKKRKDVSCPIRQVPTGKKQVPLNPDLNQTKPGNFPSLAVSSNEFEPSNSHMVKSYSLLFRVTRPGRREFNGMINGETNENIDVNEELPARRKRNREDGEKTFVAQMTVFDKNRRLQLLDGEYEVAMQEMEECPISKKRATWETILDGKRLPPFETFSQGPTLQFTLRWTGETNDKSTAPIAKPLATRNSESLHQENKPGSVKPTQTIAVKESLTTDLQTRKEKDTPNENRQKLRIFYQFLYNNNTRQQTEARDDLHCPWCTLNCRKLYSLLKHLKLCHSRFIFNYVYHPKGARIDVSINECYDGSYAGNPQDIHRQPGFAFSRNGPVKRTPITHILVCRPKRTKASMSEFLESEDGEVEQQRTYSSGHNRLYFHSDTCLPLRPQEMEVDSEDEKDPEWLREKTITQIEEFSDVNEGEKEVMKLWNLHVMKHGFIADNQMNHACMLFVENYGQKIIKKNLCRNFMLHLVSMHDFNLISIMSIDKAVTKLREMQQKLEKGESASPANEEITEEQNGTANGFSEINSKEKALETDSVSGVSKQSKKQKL
# Sequence of EZH2 (Q09028 whole entry partner, species assumed): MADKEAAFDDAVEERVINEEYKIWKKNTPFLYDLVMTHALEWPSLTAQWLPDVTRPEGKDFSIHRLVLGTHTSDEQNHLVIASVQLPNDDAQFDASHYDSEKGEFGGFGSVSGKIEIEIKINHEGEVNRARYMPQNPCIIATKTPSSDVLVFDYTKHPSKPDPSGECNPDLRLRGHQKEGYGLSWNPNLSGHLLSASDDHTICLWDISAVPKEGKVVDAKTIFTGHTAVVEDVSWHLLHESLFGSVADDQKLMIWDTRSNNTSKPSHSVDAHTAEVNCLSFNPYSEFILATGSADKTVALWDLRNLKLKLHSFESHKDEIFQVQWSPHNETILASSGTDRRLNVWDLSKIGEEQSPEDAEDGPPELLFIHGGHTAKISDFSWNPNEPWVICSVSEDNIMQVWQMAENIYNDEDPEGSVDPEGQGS
# Sequence of EZH2 (Q6ZN18 whole entry partner, species assumed): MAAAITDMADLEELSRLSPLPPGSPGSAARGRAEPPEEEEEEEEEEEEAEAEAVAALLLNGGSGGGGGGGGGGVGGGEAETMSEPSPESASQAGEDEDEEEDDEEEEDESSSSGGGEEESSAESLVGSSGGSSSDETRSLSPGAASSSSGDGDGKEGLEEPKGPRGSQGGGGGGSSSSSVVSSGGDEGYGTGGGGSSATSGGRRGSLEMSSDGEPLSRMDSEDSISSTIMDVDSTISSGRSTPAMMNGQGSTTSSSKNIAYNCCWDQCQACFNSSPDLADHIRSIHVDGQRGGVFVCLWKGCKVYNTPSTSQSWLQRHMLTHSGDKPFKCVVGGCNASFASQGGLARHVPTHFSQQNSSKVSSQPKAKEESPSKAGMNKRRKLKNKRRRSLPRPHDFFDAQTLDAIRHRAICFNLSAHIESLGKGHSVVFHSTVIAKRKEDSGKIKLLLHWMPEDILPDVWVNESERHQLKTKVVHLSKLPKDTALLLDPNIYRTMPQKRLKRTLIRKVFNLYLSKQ
# G9a = molecular target: T1, G9a (Homo sapiens, UniProt Q96KQ7); assay: Endoproteinase-coupled microfluidic capillary electrophoresis; type: biochemical
# T1 sequence (Q96KQ7 1-1210): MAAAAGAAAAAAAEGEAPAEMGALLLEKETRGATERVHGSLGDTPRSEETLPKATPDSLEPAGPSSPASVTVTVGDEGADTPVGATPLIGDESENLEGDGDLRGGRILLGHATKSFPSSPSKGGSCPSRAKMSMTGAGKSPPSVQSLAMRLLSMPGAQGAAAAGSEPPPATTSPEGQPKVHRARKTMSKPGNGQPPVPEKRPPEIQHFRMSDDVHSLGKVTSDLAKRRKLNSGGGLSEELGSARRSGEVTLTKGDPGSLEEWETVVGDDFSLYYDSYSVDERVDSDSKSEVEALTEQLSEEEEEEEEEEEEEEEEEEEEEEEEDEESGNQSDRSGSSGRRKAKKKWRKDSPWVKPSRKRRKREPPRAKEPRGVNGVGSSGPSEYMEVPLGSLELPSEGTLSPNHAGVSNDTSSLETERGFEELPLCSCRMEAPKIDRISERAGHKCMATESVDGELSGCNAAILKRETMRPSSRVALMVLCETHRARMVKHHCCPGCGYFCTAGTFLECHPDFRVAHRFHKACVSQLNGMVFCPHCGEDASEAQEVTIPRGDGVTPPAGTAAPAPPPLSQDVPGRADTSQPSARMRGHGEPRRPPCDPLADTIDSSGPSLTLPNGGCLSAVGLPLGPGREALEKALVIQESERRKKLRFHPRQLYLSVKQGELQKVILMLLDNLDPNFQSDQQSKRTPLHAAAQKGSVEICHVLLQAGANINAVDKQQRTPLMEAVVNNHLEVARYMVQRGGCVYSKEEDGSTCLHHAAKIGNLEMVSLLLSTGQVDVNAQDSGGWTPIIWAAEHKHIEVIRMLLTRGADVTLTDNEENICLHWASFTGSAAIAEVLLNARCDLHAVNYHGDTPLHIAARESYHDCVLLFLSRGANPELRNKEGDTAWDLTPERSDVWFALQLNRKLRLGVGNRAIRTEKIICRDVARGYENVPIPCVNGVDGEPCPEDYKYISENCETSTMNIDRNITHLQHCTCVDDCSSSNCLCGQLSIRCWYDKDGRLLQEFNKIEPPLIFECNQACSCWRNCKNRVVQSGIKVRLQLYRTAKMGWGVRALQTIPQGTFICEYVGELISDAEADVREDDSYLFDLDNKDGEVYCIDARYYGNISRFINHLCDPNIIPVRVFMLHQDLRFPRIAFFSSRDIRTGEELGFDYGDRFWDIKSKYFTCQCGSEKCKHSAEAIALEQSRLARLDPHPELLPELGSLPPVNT
# [1] = system: 26 out of 29 targets in the Ricerca Selectivity Panel; assay: Ricerca Selectivity Panel; type: binding; details: at 1 μM
# [2] = system: 45 targets, including 36 GPCRs; assay: NIMH Psychoactive Drug Screen Program Selectivity Panel; type: binding; details: at 1 μM
# M4 = M4 (Homo sapiens, UniProt P08173); assay: M4 functional assay; type: cell-based
# Sequence of M4 (P08173 whole entry): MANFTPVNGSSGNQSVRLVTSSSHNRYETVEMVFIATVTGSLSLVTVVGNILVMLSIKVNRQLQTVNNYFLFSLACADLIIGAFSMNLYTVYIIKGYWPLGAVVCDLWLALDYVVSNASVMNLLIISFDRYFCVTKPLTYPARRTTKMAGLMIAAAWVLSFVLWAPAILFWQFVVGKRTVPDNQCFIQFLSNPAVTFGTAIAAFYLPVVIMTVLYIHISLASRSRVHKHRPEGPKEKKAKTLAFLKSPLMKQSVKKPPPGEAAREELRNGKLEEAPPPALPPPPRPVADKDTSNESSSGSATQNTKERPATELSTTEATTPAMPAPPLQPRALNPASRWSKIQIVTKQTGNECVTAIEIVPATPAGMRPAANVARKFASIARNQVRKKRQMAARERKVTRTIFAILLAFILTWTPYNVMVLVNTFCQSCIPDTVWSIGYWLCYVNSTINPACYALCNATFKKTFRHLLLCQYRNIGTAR
# [3] = system: H3K9me2 levels in MCF7 cells; assay: H3K9me2 inhibition, MCF7; type: cell-based; details: Homo sapiens, MCF7, read-out: IC90 for H3K9me2 inhibition
# [4] = system: H3K9me2 at EGFP provirus and MAGEA2 promoter in mES cells; assay: ChIP of H3K9me2 in mES cells; type: cell-based, mouse; details: 500 nM for 3 or 7 d
# Sequence of SUV39H2 (Q9H5I1 whole entry, species assumed): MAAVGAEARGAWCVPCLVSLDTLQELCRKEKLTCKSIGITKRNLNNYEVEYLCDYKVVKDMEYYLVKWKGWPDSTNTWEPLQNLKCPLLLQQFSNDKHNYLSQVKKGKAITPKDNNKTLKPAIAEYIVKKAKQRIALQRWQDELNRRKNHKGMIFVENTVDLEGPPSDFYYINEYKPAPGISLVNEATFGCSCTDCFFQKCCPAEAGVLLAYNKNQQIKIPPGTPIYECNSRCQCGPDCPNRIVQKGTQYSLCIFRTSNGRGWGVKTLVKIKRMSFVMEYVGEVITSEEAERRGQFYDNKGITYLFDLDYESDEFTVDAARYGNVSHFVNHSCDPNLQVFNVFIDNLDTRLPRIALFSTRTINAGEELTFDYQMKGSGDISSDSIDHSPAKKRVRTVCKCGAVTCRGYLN
smiles,measurement,setting,value
COc1cc2c(NC3CCN(C(C)C)CC3)nc(C3CCCCC3)nc2cc1OCCCN1CCCC1 [UNC0638],IC50,SUV39H2,> 10 µM
same,IC50,SUV39H2; SAHH-coupled assay,inactive
same,IC50,EZH2,> 10 µM
same,IC50,EZH2; assay results from BPS Bioscience,inactive
same,mechanism of action versus peptide substrate,G9a; Km of the peptide increased linearly with UNC0638 concentration,competitive with the peptide substrate
same,mechanism of action versus cofactor SAM,G9a; apparent Km of SAM remained constant,noncompetitive with cofactor SAM
same,inhibition,[1],< 30%
same,inhibition,[2]; against 6 targets in the panel,> 50%
same,inhibition,[2]; against 39 targets in the panel,< 50%
same,IC50,M4,> 10 µM
same,IC90,[3],0.32 µM
same,H3K9me2 at EGFP provirus and MAGEA2 promoter (ChIP),[4],decreased H3K9me2 at both targets by day 3
